Assay outcomes deposited in PubChem BioAssay by several laboratories.
FLuc inh counter – Photinus pyralis luciferase inhibition counter-screen | P08659 | ATPLite firefly luciferase biochemical luminescence, 10 min | inhibition, % at 10 µM | 1.5% of 200,000 active | AID 1006;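 active means inhibition above about 50% when tested at 10 µM, limit read from the data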
Target sequence (P08659 whole entry, looked up): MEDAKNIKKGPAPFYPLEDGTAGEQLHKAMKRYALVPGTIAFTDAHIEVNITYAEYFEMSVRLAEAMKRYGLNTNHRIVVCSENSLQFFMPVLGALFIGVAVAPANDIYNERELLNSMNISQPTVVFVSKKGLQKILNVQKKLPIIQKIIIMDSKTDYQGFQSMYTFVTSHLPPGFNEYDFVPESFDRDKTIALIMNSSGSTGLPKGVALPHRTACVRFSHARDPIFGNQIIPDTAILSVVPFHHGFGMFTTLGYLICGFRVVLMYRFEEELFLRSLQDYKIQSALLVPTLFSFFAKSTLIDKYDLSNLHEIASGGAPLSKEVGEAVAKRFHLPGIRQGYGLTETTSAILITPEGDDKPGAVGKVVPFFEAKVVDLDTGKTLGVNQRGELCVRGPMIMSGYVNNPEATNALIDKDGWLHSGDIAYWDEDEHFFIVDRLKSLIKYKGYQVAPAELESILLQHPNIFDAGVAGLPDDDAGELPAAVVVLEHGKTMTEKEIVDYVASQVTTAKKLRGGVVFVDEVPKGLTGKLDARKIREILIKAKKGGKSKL
STAT1 act – STAT1 signaling activation; 2.6% of 200,000 active; NIH 3T3 STAT1-luciferase reporter, IFN-gamma, luminescence; 100% = IFN-gamma alone, no compound; AID 932; activation (% of control), % at 5.5 µM;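 active means activation above the screen-wide mean activation plus 3 SD, cut at about 130% in these data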
NF-kB expr up – compounds increasing NF-kB expression in human neuronal cells. fold change at 12.5 µM. NF-kB reporter expression; hits give high values. 1.6% of 190,000 active; in the data active means fold change above about 3.3
FLuc stim CS – affects firefly luciferase, flagging false hits in luciferase stimulation screens | P08659 | ATPlite luciferase biochemical, luminescence, 10 min; 0 = ATP-free wells, 1 = DMSO control | activation factor at 10 µM | 200,000 tested, under 10 active | AID 1027;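 active means luciferase activation factor, scaled between plate controls, of at least 2 with compound at 10 µM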
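Material: Luciferase/luciferin reagent mix | Doses: Test compounds dosed from 2 mM stocks in 100% DMSO | Timing: 10 min incubation after luciferase reagent addition, room temperature | Measured by: Luminescence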
APP 5'UTR act – APP 5'UTR luciferase reporter activation. SH-SY5Y APP 5'UTR luciferase reporter, luminescence; zero percent = DMSO vehicle wells. activation, % at 2 µM. 1% of 190,000 active. AID 1276;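 active means activation above a set limit, based on mean plus 3 SD of controls, cut at about 140% in these data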
Hits are given with their value; – = inactive; · = no result shown. An excerpt weighted towards active compounds, which were near 4.1% of everything screened.

SMILES	FLuc inh counter	STAT1 act	NF-kB expr up	FLuc stim CS	APP 5'UTR act
N/C(=N\c1nc2ccccc2o1)NC(=O)c1ccccc1NC(=O)c1ccccc1	–	–	–	–	–
Oc1ccc(-c2csc(Nc3ncccn3)n2)cc1O	53	133	12	–	–
COC(=O)c1ccc(N=NN2CCCCC2)cc1	–	139.7	3.34	–	150.6
Cc1ccc(S(=O)(=O)c2c(C)nn(C(C)(C)C)c2OC(=O)c2ccco2)cc1	–	138	–	–	–
Cc1ccc(-c2nnc(-c3ccc(Br)cc3)o2)o1	–	–	3.8	–	–
CCCNC(=O)C(=O)Nc1ccc(N(C)C)cc1	–	137	–	–	–
O=C(Nc1ccccc1)Nc1nnc(-c2ccccc2)o1	–	–	–	–	–
Cc1ccc(NC(=O)N2CCCC2)cc1Cl	–	–	–	–	–
Cc1cc([N+](=O)[O-])ccc1NC(=O)c1ccco1	–	–	–	–	–
O=c1cc(-c2ccc(O)cc2)oc2ccc(O)cc12	–	150	4.1	–	–
O=C1CC(Cc2ccccc2)C(=O)N1Cc1ccco1 (stereo not drawn)	87.4	–	–	–	–
Cc1ccc(C(=O)CSc2cnc3ccccc3n2)cc1C	–	–	–	–	154.3
Clc1nc(CN2CCOCC2)nc2sc3c(c12)CCC3	–	–	–	–	–
CCCCC(=O)O[C@]1(C(=O)CO)CC[C@H]2[C@@H]3CCC4=CC(=O)CC[C@]4(C)[C@H]3[C@@H](O)C[C@@]21C	–	–	–	–	–
CN(C)S(=O)(=O)c1ccc(N=Cc2c(C(F)(F)F)[nH][nH]c2=O)cc1	–	–	–	–	–
CC(=O)c1sc(NC(=O)c2ccc(C(C)(C)C)cc2)nc1C	–	130	–	–	–
Cc1ccccc1C(=O)NC(CC(C)C)C(=O)OCc1cc(=O)n2cc(Br)ccc2n1 (stereo not drawn)	–	138	3.5	–	–
CC(=Nc1ccc(C)cc1C)c1sc2ccccc2c1O	85	143	4.8	–	154
COC(=O)c1cc(CSc2nc3ccccc3[nH]2)oc1C	53.1	–	–	–	·
Cc1onc(-c2ccccc2)c1C(=O)OCC(=O)NCc1ccc(F)cc1	–	–	–	–	–
O=c1cc(-c2c(F)c(F)c(F)c(F)c2F)oc2c(F)c(F)c(F)c(F)c12	–	–	–	–	–
COC(=O)C(C)N(c1ccc(OC)cc1)S(C)(=O)=O (stereo not drawn)	–	–	–	–	–
N#CC1=C2C=CC=CN2CC1=O	–	144	–	–	–
Cc1ccsc1C(=O)NNC(=O)C1CCCCC1C(=O)O (stereo not drawn)	–	129.4	–	–	–
O=C(Nc1cc2c(cc1Cl)OCCCO2)c1ccc(F)cc1	–	145	–	–	–
SMILES	FLuc inh counter	STAT1 act	NF-kB expr up	FLuc stim CS	APP 5'UTR act
O=c1[nH]c(=O)c2nc(-c3ccc(Cl)cc3)cnc2[nH]1	–	–	–	–	–
CCOC(=O)CNc1c(-c2ccccc2)nc2ccc(Cl)cn12	–	–	–	–	–
CCOC(=O)c1[nH]c2ccc(C)cc2c1N	51	–	3.5	–	–
O=C(c1ccc2ccccc2c1)N1CCN(c2ccc(O)cc2)CC1	–	–	4.1	–	–
COc1c(OC)c(O)c2c(=O)cc(-c3c(O)cccc3O)oc2c1OC	–	–	–	–	–
O=C(O)CSc1cc(C(=O)c2ccccc2O)cn2c(=O)c3c(-c4ccccc4)csc3nc12	–	–	–	–	–
O=C1C(Cl)=C(Nc2ccccc2O)C(=O)N1c1ccccc1	–	–	4.32	–	–
c1ccc2c(Oc3ccc4c(c3)OCO4)nncc2c1	–	138	4.3	–	–
CCOC(=O)c1cccc(C(=O)Nc2nc3ccc(OC)cc3s2)n1	91	–	–	–	–
c1ccc(Sc2ncnc3c2oc2ccccc23)cc1	–	144	–	–	–
CCCS(=O)(=O)c1nnnn1-c1cccc(OC)c1	–	–	–	–	–
CCOc1ccc(NC(=O)c2nccnc2CO)cc1	63	144	–	–	–
O=C(Nc1cccnc1)c1ccc(-c2ccccc2)cc1	51	–	4	–	–
Cc1c(Cl)cccc1NC(=O)CNCc1ccccc1F	–	–	–	–	–
CCN(CC)c1ccc(/C=N/NC(=O)c2cnccn2)cc1	66	132	–	–	–
CCOc1ccc(-c2ccc(SCC(=O)NCC3CCCO3)nn2)cc1 (stereo not drawn)	72	–	–	–	–
Cc1ccc(-n2[nH]c(C)c(C=Nc3ccc(S(=O)(=O)Nc4nccs4)cc3)c2=O)cc1	–	–	–	–	–
COc1ccc(N(CCC#N)S(=O)(=O)c2cccc3nsnc23)cc1	–	–	–	–	–
O=c1[nH]c(CN2CCCCC2)nc2c1C1(CCCC1)Cc1ccccc1-2	·	–	·	·	–
CC(=O)c1ccc2c(c1)Cc1cc(C(C)=O)ccc1-2	–	146	–	–	–
CC1CCN(c2nc3ccc(C(=O)O)cc3s2)CC1	58	–	6.7	–	–
COc1cc(OC)cc(C(=O)N[C@H](C(=O)NCc2ccco2)C(C)C)c1	–	–	–	–	–
c1coc(CNc2ncnc3c2oc2ccccc23)c1	–	–	–	–	–
Cc1cc(N2CCC(C)CC2)nc2cccc(O)c12	–	–	4.5	–	–
Cc1cc(C(=O)Cn2nnc3ccccc3c2=O)c(C)n1Cc1cccs1	80.2	–	–	–	222.7
SMILES	FLuc inh counter	STAT1 act	NF-kB expr up	FLuc stim CS	APP 5'UTR act
NNc1nc2c(-c3ccc(F)cc3)nnn2c2ccccc12	–	141	–	–	–
CCC1CCCCN1C(=O)c1cc(-c2ccc(Cl)c(Cl)c2)on1 (stereo not drawn)	–	–	–	–	–
Cc1ccc(CSc2ncn(-c3ccccc3)n2)cc1	–	–	–	–	–
COc1cccc(C(=O)C2=NN(C(C)=O)CC2c2ccco2)c1 (stereo not drawn)	–	–	–	–	–
CCCCNC(=O)c1cc(-c2ccc(OC)cc2)on1	–	–	3.6	–	–
Fc1ccc(-c2nnc(NC3=NCCCCC3)o2)cc1	87.0	–	–	–	–
CCOC(=O)c1cc2cc3ccccc3cc2[nH]1	–	136	3.4	–	–
Nc1nc(SCC(=O)NCCc2ccccc2)[nH]c(=O)c1-c1ccccc1	–	–	–	–	–
CCc1nnc(NC(=O)CSc2nnc(-c3ccncc3)n2C)s1	–	–	–	–	–
COc1ccccc1NC(=S)NC(NC(=O)CC(C)C)C(Cl)(Cl)Cl (stereo not drawn)	–	–	–	–	–
CCOC(=O)N1CCN(c2ccc(Cl)cc2)CC1	–	–	–	–	–
O=Nc1ccc(NOC(=O)c2ccc(Br)cc2)cc1	86.8	–	–	–	–
C/C(=N/N=C/c1ccc(N(C)C)cc1)c1ccccc1	76.7	132.6	–	–	188.7
